The target of data set [1] is T1, Amyloid-beta precursor protein (Homo sapiens, UniProt P05067). In words: Binding affinity to HFIP-pretreated amyloid beta (1 to 42) (unknown origin) assessed as lys16-adduct formation by measuring increase in molecular mass at 50 uM measured up to 6 hrs by LC-MS/MS analysis. A digest of the protocol: (§1)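 Aβ42 at 50 μM co-incubated with test compound at 50 μM (1:1) under the ThT assay conditions. Deconvoluted mass spectra were taken at 0, 6 and 24 h. Adducts were scored as new higher-mass species, i.e. mass increments over Aβ42.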

Data set [2] can be described thus: Electrochemical behavior of compound assessed as half wave redox potential in 0.2 M phosphate buffer using Ag/AgCl reference electrode by cyclic voltammetry. Type of data set: physicochemical.
Data set [3] can be described thus: Reversible electrochemical behavior of compound assessed as cathodic peak for reconversion of ortho-benzoquinone in 0.2 M phosphate buffer using Ag/AgCl reference electrode by cyclic voltammetry. Type of data set: physicochemical.
In data set [4] the test system is SH-SY5Y. In words: Cytotoxicity against human SH-SY5Y cells assessed as reduction in cell viability at 10 uM measured after 24 hrs by MTT assay relative to control. Type of data set: toxicity, cell-based. In a few lines: (§2)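 Human neuroblastoma SH-SY5Y cells were treated with compound at 5 and 10 μM for 24 h. Viability was read by MTT assay.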
Data set [5] addresses T1, Amyloid-beta precursor protein. In words: Inhibition of HFIP-pretreated amyloid beta (1 to 42 ) (unknown origin) self aggregation at 50 uM after 24 hrs by thioflavin-T fluorescence method relative to control. A digest of the protocol:
(§3)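 Self-aggregation of 50 μM Aβ42 was measured by ThT fluorescence. Single-point % inhibition used compound at 50 μM (1:1 with Aβ42). IC50 was determined where inhibition exceeded 50%. Values are the mean of two independent experiments, each run in duplicate, ± SEM.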

A short description of data set [6]: Electrochemical behavior of compound assessed as anodic peak for oxidation of catechol group in 0.2 M phosphate buffer using Ag/AgCl reference electrode by cyclic voltammetry. The class given is physicochemical.
The target of data set [7] is T1, Amyloid-beta precursor protein. In words: Inhibition of HFIP-pretreated amyloid beta (1 to 42 ) (unknown origin) self aggregation at 50 uM after 24 hrs by LC-MS/MS analysis relative to control. In a few lines:
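Aβ42 at 50 μM incubated under the ThT assay conditions with or without compound at 50 μM (1:1). Residual monomeric Aβ42 was quantified by MS, and % inhibition was taken against compound-free samples.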

Data set [8] has the same target. In words: Binding affinity to HFIP-pretreated amyloid beta (1 to 42) (unknown origin) assessed as lys16-adduct formation by measuring increase in molecular mass at 50 uM measured at 24 hrs by LC-MS/MS analysis. A digest of the protocol:
as §1

For data set [9] the target is unchanged. Put plainly: Inhibition of HFIP-pretreated amyloid beta (1 to 42 ) (unknown origin) self aggregation assessed as increase in protein oxidation at 50 uM after 24 hrs by LC-MS/MS analysis. In a few lines:
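Aβ42 incubated with or without compound at an equimolar level under the ThT assay conditions. Oxidized Aβ42 was followed by MS as the ratio of the oxidized-Aβ42 signal to the reserpine internal-standard signal, plotted against incubation time.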

Data set [10] has as its system SH-SY5Y. Put plainly: Cytotoxicity against human SH-SY5Y cells assessed as reduction in cell viability at 5 to 10 uM measured after 24 hrs by MTT assay. Type of data set: toxicity, cell-based. Particulars: dose 5-10 µM. A digest of the protocol:
as §2
(Tetrazolium assays rely on reduction of a dye to a coloured formazan, in cell work by metabolically active cells.)

Data set [11] deals with T1, Amyloid-beta precursor protein. Put plainly: Inhibition of HFIP-pretreated amyloid beta (1 to 42) (unknown origin) self aggregation after 24 hrs by thioflavin-T fluorescence method. In a few lines: as §3

The source made the active and inactive calls. The rule behind the calls is not given here. A value given as a limit tells only on which side of the number the result lay.

T1 sequence (P05067 whole entry): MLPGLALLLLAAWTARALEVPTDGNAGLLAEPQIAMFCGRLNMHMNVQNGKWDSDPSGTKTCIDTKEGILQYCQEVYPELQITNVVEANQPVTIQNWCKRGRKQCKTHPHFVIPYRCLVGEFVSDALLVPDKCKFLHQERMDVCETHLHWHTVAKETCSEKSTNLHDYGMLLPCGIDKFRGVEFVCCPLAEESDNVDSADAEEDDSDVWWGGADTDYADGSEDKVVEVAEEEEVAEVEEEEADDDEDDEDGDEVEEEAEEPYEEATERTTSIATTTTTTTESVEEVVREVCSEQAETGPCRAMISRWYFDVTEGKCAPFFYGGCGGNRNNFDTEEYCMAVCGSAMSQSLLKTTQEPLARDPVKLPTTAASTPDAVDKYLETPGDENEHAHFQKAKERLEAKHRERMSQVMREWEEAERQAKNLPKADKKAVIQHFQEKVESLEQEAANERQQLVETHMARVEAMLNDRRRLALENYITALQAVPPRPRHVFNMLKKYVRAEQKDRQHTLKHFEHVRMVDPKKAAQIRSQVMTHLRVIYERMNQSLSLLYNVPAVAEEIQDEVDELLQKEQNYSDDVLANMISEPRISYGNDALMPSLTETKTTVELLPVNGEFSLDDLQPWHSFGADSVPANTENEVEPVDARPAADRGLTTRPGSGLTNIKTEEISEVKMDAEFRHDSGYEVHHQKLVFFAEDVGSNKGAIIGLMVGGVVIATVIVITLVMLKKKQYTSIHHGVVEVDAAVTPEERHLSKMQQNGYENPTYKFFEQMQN

With `CCCSC(=O)/C=C/c1cc(O)ccc1O`, the Activity in data set [1] is 232 Da; in data set [2], 0.1 V; in [3], “Active”; in the data set on SH-SY5Y [4], greater than 50%; in data set [8] it was 268 Da. The figures for the inhibition in data set [5] and in [7] were greater than 90% and 43.6%, respectively. In data set [6], the Ep is 0.32 V. In [9], the inhibition result was “Active”.

Consider `CCCSC(=O)/C=C/c1cc(O)cc(O)c1`, for which the Activity is given as 0.66 V in [2], “Active” in [3] and “Non-Toxic” in the data set with SH-SY5Y [10]. Also, the inhibition in [5] and in [7] was less than 10% each time. Moreover, the Ep in [6] worked out at 0.76 V.

For `CCCSC(=O)/C=C/c1ccc(O)c(O)c1`, the Activity was 0.1 V in data set [2], “Active” in [3] and “Non-Toxic” with SH-SY5Y [10]. The IC50 in data set [11] was found to be 3.99 µM. Besides, in [5], the inhibition was greater than 90%. Moreover, in [6], the Ep was 0.19 V.

The term inhibition denotes the share of the control response that was lost under treatment. As usually defined, the IC50 is the concentration needed to halve the response being measured.

For the origin of these results see ChEMBL document CHEMBL5126673, “Inhibition of β-Amyloid Aggregation in Alzheimer's Disease: The Key Role of (Pro)electrophilic Warheads” (ACS Med Chem Lett, 2022).
